Active and inactive are the calls of the source. No cut-off for these calls is given here.
Columns and labels:
Pseudomonas aeruginosa [1] = experiment: Antibacterial activity against Pseudomonas aeruginosa PAO1 assessed as growth inhibition at 10 mg/ml after 16 to 20 hrs; assay type: functional, organism-based
Outline: (§1)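 Disc diffusion: sterile filter discs loaded with 10 µl of a 10 mg/ml compound solution were placed on evenly inoculated LB or minimal medium agar plates and incubated 16–20 h at 37 °C. Growth inhibition around each disc was scored qualitatively (weak, partial, or strong). Controls were 10 µl of 1 mg/ml ampicillin and DMSO.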

Escherichia coli [2] = experiment: Antibacterial activity against Escherichia coli 1655 assessed as growth inhibition at 10 mg/ml after 16 to 20 hrs; assay type: functional, organism-based; outline: as §1
[3] = Cytotoxicity against human CL1 cells expressing hTERT assessed as cell viability at 100 ug/ml after 24 hrs by MTT assay; assay type: cell-based
[4] = Cytotoxicity against human CL1 cells expressing hTERT assessed as cell viability at 100 ug/ml after 24 hrs by trypan blue exclusion assay; assay type: cell-based
Staphylococcus aureus [5] = experiment: Antibacterial activity against clinical isolate of Staphylococcus aureus assessed as growth inhibition at 10 mg/ml after 16 to 20 hrs; assay type: functional, organism-based; outline: as §1
Staphylococcus aureus [6] = experiment: Antibacterial activity against methicillin-resistant Staphylococcus aureus Mu50 assessed as growth inhibition at 10 mg/ml after 16 to 20 hrs; assay type: functional, organism-based
Outline: (§2)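 Disc diffusion assay. Sterile filter discs soaked with 10 µl of a 10 mg/ml compound solution were placed on evenly inoculated LB or minimal medium agar, then incubated 16–20 h at 37 °C. Growth inhibition was scored by eye on a graded scale from strong inhibition through weak or partial inhibition to none. DMSO served as the negative control.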

Escherichia coli [7] = experiment: Antibacterial activity against clinical isolate of Escherichia coli assessed as growth inhibition at 10 mg/ml after 16 to 20 hrs; assay type: functional, organism-based; outline: as §1
Staphylococcus aureus [8] = experiment: Antibacterial activity against methicillin-resistant Staphylococcus aureus USA300 assessed as growth inhibition at 10 mg/ml after 16 to 20 hrs; assay type: functional, organism-based; outline: as §2
Staphylococcus aureus [9] = experiment: Antibacterial activity against methicillin-resistant Staphylococcus aureus Mu50 assessed as growth inhibition at 10 mg/ml after 16 to 20 hrs in presence of 0.2 mM L-histidine; assay type: functional, organism-based
Outline: (§3)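 Histidine complementation disc assay. Discs soaked with 10 µl of a 10 mg/ml compound solution were placed on evenly inoculated minimal medium agar supplemented with 0.2 mM L-histidine, then incubated 16–20 h at 37 °C. Inhibition zones were scored by eye on a graded scale (strong, weak, partial, none).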

Escherichia coli [10] = experiment: Antibacterial activity against Escherichia coli 1655 assessed as growth inhibition at 10 mg/ml after 16 to 20 hrs in presence of 0.2 mM L-histidine; assay type: functional, organism-based
Outline: (§4)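 Histidine complementation: minimal medium agar plates were supplemented with 0.2mM L-histidine and evenly inoculated. Filter discs soaked with 10 µl of 10 mg/ml compound were applied, and plates were incubated 16–20 h at 37 °C. Inhibition was scored qualitatively. Ampicillin (10 µl, 1 mg/ml) and DMSO served as controls.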

Staphylococcus aureus [11] = experiment: Antibacterial activity against methicillin-resistant Staphylococcus aureus USA300 assessed as growth inhibition at 10 mg/ml after 16 to 20 hrs in presence of 0.2 mM L-histidine; assay type: functional, organism-based; outline: as §3
Pseudomonas aeruginosa [12] = experiment: Antibacterial activity against Pseudomonas aeruginosa PAO1 assessed as growth inhibition at 10 mg/ml after 16 to 20 hrs in presence of 0.2 mM L-histidine; assay type: functional, organism-based; outline: as §4
Staphylococcus aureus [13] = experiment: Antibacterial activity against methicillin-resistant Staphylococcus aureus USA300 assessed as growth inhibition at 1 mg/ml after 16 to 20 hrs in presence of 0.2 mM L-histidine; assay type: functional, organism-based
Outline: (§5)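 Discs carrying 10 µl of a 1 mg/ml solution were placed on evenly inoculated minimal medium agar containing 0.2 mM L-histidine, then incubated 16–20 h at 37 °C. Inhibition zones were scored by eye as strong, weak, partial or none.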

Staphylococcus aureus [14] = experiment: Antibacterial activity against clinical isolate of Staphylococcus aureus assessed as growth inhibition at 1 mg/ml after 16 to 20 hrs; assay type: functional, organism-based
Escherichia coli [15] = experiment: Antibacterial activity against Escherichia coli 1655 assessed as growth inhibition at 1 mg/ml after 16 to 20 hrs in presence of 0.2 mM L-histidine; assay type: functional, organism-based
Pseudomonas aeruginosa [16] = experiment: Antibacterial activity against Pseudomonas aeruginosa PAO1 assessed as growth inhibition at 1 mg/ml after 16 to 20 hrs in presence of 0.2 mM L-histidine; assay type: functional, organism-based
Staphylococcus aureus [17] = experiment: Antibacterial activity against methicillin-resistant Staphylococcus aureus USA300 assessed as growth inhibition at 1 mg/ml after 16 to 20 hrs; assay type: functional, organism-based
Outline: (§6)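 Disc diffusion assay. Filter discs carrying 10 µl of a 1 mg/ml solution were placed on evenly inoculated LB or minimal medium agar plates, then incubated 16–20 h at 37 °C. Growth inhibition was scored by eye on a graded scale (strong, weak, partial, none).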

Escherichia coli [18] = experiment: Antibacterial activity against clinical isolate of Escherichia coli assessed as growth inhibition at 1 mg/ml after 16 to 20 hrs; assay type: functional, organism-based
Staphylococcus aureus [19] = experiment: Antibacterial activity against methicillin-resistant Staphylococcus aureus Mu50 assessed as growth inhibition at 1 mg/ml after 16 to 20 hrs; assay type: functional, organism-based; outline: as §6
Escherichia coli [20] = experiment: Antibacterial activity against Escherichia coli 1655 assessed as growth inhibition at 1 mg/ml after 16 to 20 hrs; assay type: functional, organism-based
Staphylococcus aureus [21] = experiment: Antibacterial activity against methicillin-resistant Staphylococcus aureus Mu50 assessed as growth inhibition at 1 mg/ml after 16 to 20 hrs in presence of 0.2 mM L-histidine; assay type: functional, organism-based; outline: as §5

Row | Structure (SMILES) | Activity (Pseudomonas aeruginosa [1]) | Activity (Escherichia coli [2]) | Activity (Staphylococcus aureus [5]) | Activity (Staphylococcus aureus [6]) | Activity (Escherichia coli [7]) | Activity (Staphylococcus aureus [8]) | Activity (Staphylococcus aureus [9]) | Activity (Escherichia coli [10]) | Activity (Staphylococcus aureus [11]) | Activity (Pseudomonas aeruginosa [12]) | other results
1 | Cc1c(OCC(=O)O)ccc2c(-c3ccccc3)cc(=O)oc12 | Active | Active | Active | Active | Active | Active | – | – | – | – | Activity [3]: Non-toxic; Activity [4]: Non-toxic
2 | CCN(CCc1ccccc1)C(=O)CSc1ncccc1C(=O)O | – | Active | – | – | – | – | inactive | Active | inactive | Active | –
3 | CCCCc1cc(=O)oc2c(C)c(O[C@H](C)C(=O)O)ccc12 | Active | – | Active | Active | – | inactive | Active | Active | Active | Active | –
4 | CC(=O)C1C(O)C(=O)N(c2ccc(C(=O)O)cc2)[C@H]1c1ccccc1 (stereo partly specified) | Active | Active | Active | Active | Active | Active | inactive | inactive | inactive | inactive | –
5 | O=C(O)C[C@H](c1ccncc1)c1c[nH]c2ccccc12 | Active | – | Active | Active | Active | inactive | Active | Active | Active | Active | –
6 | O=C(O)c1cccc(NC(=O)[C@H]2CCCC[C@@H]2C(=O)O)c1 | Active | – | inactive | inactive | inactive | inactive | – | – | – | – | –
7 | CC(=O)C1=C(O)C(=O)N(CCC(=O)O)[C@@H]1c1ccc(C(C)C)cc1 | Active | Active | inactive | Active | Active | inactive | Active | Active | Active | Active | –
8 | CN(C)c1ccc(/C=N/Nc2ccc(S(=O)(=O)O)cc2)cc1 | – | – | inactive | inactive | inactive | inactive | – | – | – | – | –
9 | Cc1ncc(CO)c(CNc2ccc(Oc3ccccc3)cc2)c1O | Active | Active | Active | Active | – | Active | – | – | – | – | Activity [4]: Toxic
10 | O=C(O)c1ccc([C@H](O)[C@@H](O)c2ccccc2)cc1 | inactive | Active | Active | Active | – | Active | – | – | – | – | Activity [4]: Toxic
11 | C[C@@H](NC[C@@H](O)Cn1c2ccccc2c2ccccc21)C(=O)O | inactive | inactive | inactive | inactive | inactive | inactive | – | – | – | – | –
12 | O=C(O)C[C@H](NCc1ccco1)C(=O)Cc1ccc(Cl)cc1 | – | inactive | inactive | inactive | inactive | inactive | – | – | – | – | –
13 | CCc1cc(=O)oc2c3c(c(C)c(OCC(=O)O)c12)OC(C)(C)C=C3 | Active | Active | inactive | Active | inactive | – | inactive | Active | inactive | Active | –
14 | O=C1Nc2ccc(Cl)cc2C(c2cccc(O)c2)=N[C@H]1O | Active | Active | – | Active | – | Active | – | – | – | – | –
15 | O=C(O)CCCNC[C@@H](O)Cn1c2ccccc2c2ccccc21 | inactive | – | Active | Active | – | Active | Active | inactive | inactive | inactive | Activity [4]: Non-toxic
16 | CSCC[C@@H](NCC[C@H](O)c1ccccc1)C(=O)O | Active | inactive | inactive | inactive | inactive | inactive | – | – | – | – | –
17 | CC1(C)S[C@@H]2[C@H](NC(=O)[C@H](N)c3ccccc3)C(=O)N2[C@H]1C(=O)O [AMPICILLIN] | – | – | – | – | – | – | – | – | – | – | Activity (Staphylococcus aureus [13]): Active; Activity (Staphylococcus aureus [14]): Active; Activity (Escherichia coli [15]): inactive; Activity (Pseudomonas aeruginosa [16]): inactive; Activity [4]: Non-toxic; Activity (Staphylococcus aureus [17]): Active; Activity (Escherichia coli [18]): Active; Activity (Staphylococcus aureus [19]): Active; Activity (Escherichia coli [20]): Active; Activity (Staphylococcus aureus [21]): Active
18 | Cc1oc(C(=O)O)cc1COc1ccc2c3c(c(=O)oc2c1C)CCC3 | inactive | inactive | Active | Active | inactive | inactive | – | – | – | – | –
